Source: ChEMBL document CHEMBL1154054, “Novel 4-(morpholin-4-yl)-N'-(arylidene)benzohydrazides: synthesis, antimycobacterial activity and QSAR investigations” (Eur J Med Chem, 2009)

How the values were obtained:
Type in all cases: functional
Design in all cases: scale not given: the % may be the effect or the level left
[1] = tested on: Mycobacterium tuberculosis; experiment: Antimycobacterial activity against Mycobacterium tuberculosis H37Rv assessed as reduction in relative light units at 0.5 ug/ml after 72 hrs by LRP assay
In short: (§1)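 Luciferase reporter phage assay on M. tuberculosis (H37Rv, or clinical isolates resistant to S, H, R and E). Each sample had two drug-free controls and four drug concentrations, incubated 72 h at 37 °C. High-titer phAE129 phage plus 0.1 M CaCl₂ was added, then 4 h at 37 °C. Equal volume D-luciferin (0.3 mM, pH 4.5 citrate) was added; RLU integrated 10 s, duplicate mean; % RLU reduction vs control.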

[2] = tested on: Mycobacterium tuberculosis; experiment: Antimycobacterial activity against Mycobacterium tuberculosis H37Rv assessed as reduction in relative light units at 0.05 ug/ml after 72 hrs by LRP assay; in short: as §1
[3] = tested on: Mycobacterium tuberculosis; experiment: Antimycobacterial activity against Mycobacterium tuberculosis H37Rv assessed as reduction in relative light units at 5 ug/ml after 72 hrs by LRP assay; in short: as §1
[4] = tested on: Mycobacterium tuberculosis; experiment: Antimycobacterial activity against Mycobacterium tuberculosis H37Rv assessed as reduction in relative light units at 10 ug/ml after 72 hrs by LRP assay; in short: as §1

Row | Compound | Activity [1] [%] | Activity [2] [%] | Activity [3] [%] | Activity [4] [%]
1 | Cc1ccc(/C=N/NC(=O)c2ccc(N3CCOCC3)cc2)cc1 | 97.29 | 24.19 | 97.75 | 98.18
2 | COc1cc(/C=N/NC(=O)c2ccc(N3CCOCC3)cc2)cc(OC)c1OC | 96.51 | 49.68 | 97.59 | 97.77
3 | O=C(N/N=C1\C=CCO1)c1ccc(N2CCOCC2)cc1 | 96.9 | 15.04 | 98.41 | 97.55
4 | O=C(N/N=C/c1ccc(F)cc1)c1ccc(N2CCOCC2)cc1 | 98.22 | 96.78 | 98.98 | 99.09
5 | O=C(N/N=C/c1ccc(O)cc1)c1ccc(N2CCOCC2)cc1 | 77.81 | 51.79 | 97.53 | 97.24
6 | COc1ccc(/C=N/NC(=O)c2ccc(N3CCOCC3)cc2)cc1 | 96.24 | 30.04 | 98.1 | 97.18
7 | O=C(N/N=C/c1cccc([N+](=O)[O-])c1)c1ccc(N2CCOCC2)cc1 | 98.04 | 9.118 | 98.4 | 98.4
8 | O=C(N/N=C/c1ccc(Cl)cc1)c1ccc(N2CCOCC2)cc1 | 98.02 | 78.09 | 98.38 | 99.26
9 | O=C(N/N=C\C=C\c1ccccc1)c1ccc(N2CCOCC2)cc1 | 98.96 | 63.16 | 97.82 | 97.32
10 | CN(C)c1ccc(/C=N/NC(=O)c2ccc(N3CCOCC3)cc2)cc1 | 98.09 | 20.85 | 98.49 | 98.82
11 | NNC(=O)c1ccncc1 [ISONIAZID] | 98.42 | 96 | 99.01 | 98.99
